Results taken from PubChem BioAssay.
The source made the active and inactive calls.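 Rule for the calls, unless noted: active = membrane potential signal rise above negative control mean plus 3 SD in both duplicates, also active in the earlier TRPC4 screen; inactive = the rest.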

target: Short transient receptor potential channel 6 (Mus musculus) (UniProt Q61143); assay: TRPC6 blockade by TRPC4 inhibitor hits – cell-based, HEK293, membrane potential dye, duplicate, selectivity assay for TRPC4 inhibitor project, confirmation (AID 434948;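 active = active in primary screen and both duplicates, each dropping signal beyond three positive-control SD with fluorescence still positive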); details: HEK293 TRPC6, membrane potential dye fluorescence, at 10 µM, stimulated with maximal-effect acetylcholine; active compounds read high
Sequence (Q61143 whole entry, looked up): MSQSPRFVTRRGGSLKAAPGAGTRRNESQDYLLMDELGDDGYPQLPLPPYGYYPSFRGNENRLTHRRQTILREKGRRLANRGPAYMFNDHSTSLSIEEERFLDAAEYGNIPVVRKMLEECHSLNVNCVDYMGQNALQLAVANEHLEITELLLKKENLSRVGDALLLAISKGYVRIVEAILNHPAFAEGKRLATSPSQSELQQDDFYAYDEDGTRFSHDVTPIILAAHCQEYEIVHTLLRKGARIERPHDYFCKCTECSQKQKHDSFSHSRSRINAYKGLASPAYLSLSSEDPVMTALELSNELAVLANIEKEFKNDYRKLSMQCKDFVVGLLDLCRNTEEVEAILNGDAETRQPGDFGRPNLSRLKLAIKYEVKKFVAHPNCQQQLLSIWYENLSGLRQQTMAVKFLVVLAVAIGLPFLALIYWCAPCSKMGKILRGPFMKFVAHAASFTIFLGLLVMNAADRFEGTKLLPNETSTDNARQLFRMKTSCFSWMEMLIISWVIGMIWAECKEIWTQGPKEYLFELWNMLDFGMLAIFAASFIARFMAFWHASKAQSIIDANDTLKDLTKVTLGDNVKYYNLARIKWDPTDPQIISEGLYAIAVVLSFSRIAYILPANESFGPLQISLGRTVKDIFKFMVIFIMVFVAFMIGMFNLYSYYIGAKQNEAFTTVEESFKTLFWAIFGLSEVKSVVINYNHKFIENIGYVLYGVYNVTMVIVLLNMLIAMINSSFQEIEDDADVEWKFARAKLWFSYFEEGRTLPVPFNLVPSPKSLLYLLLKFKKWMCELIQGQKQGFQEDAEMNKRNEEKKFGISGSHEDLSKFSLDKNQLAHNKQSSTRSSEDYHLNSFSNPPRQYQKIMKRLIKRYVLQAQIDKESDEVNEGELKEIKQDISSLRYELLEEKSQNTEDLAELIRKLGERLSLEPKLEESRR
Summary of the method: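 Test system: TRPC6-expressing HEK293 cells / Probe or stimulus: acetylcholine at maximal (ECmax) concentration, added after compound / Schedule: dye 45 min RT, compound 110 s, agonist read 110 s / Technique: membrane potential dye fluorescence, kinetic read / Read-out basis: control-normalized integrated fluorescence ratio / Repeats: two replicates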

outcome, inactive:
CC1CCc2c(sc3ncnc(SCC(=O)Nc4ccc(C(=O)O)cc4)c23)C1 (stereo not drawn)
NS(=O)(=O)c1ccc(Nc2nc(-c3ccc(O)cc3O)cs2)cc1
CCCn1c(NC(=O)c2ccc(Cl)c(S(=O)(=O)N3CCCC3)c2)nc2ccccc21

target: Short transient receptor potential channel 6 (Mus musculus) (UniProt Q61143); assay: TRPC6 opening by TRPC4 activator hits – cell-based, HEK293, membrane potential dye, duplicate, selectivity assay for TRPC4 activator project, confirmation (AID 434950); details: HEK293 TRPC6, membrane potential fluorescence, at 10 µM; activation: active compounds read high; outcome: activation;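 for activation: 0% = buffer only wells and 100% = acetylcholine maximal-effect wells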

outcome, inactive:
COc1ccc(CN2CCN(Cc3ccccc3F)CC2)c(OC)c1
C/C(N)=C(/C#N)C(=O)COC(=O)CC12CC3CC(CC(C3)C1)C2
CCCCC[n+]1cccc2c3ccccc3ccc21
COc1ccc(OC)c(Nc2cc(-c3ccccc3)nc(N)n2)c1
CCC1CCCCN1Cc1nc2c(c(=O)n(C)c(=O)n2C)n1Cc1ccccc1 (stereo not drawn)
CCOC(=O)C1CCN(C2CCN(C(=O)c3oc4c(C)c(C)ccc4c3C)CC2)CC1
O=[N+]([O-])c1cccc(-c2nnc(C3CC3)o2)c1
CCOc1c(Cl)cc(CNCC(O)c2ccccc2)cc1OC (stereo not drawn)
O=C(c1cccc(C(=O)N2CCN(c3ccccc3)CC2)c1)N1CCN(c2ccccc2)CC1
Cc1ccn2c(-c3csc(NCc4ccco4)n3)c(C)nc2c1
COc1ccc(Nc2nc(N)c3ccccc3n2)c(OC)c1
CCc1c(C(=O)N2CCCN(C)CC2)csc1C
COc1ccc(C)cc1N(C(=O)c1snc(C(N)=O)c1N)C(C(=O)NC1CCCC1)c1ccc(F)cc1 (stereo not drawn)
CC(C)(c1ccccc1)c1ccc(OCCCNCCO)cc1
CC(C)CCN1CCN(Cc2ccsc2)CC1CCO (stereo not drawn)
CN(CC1CCCN(CCc2cccc(C(F)(F)F)c2)C1)C(=O)c1cc2ccccc2o1 (stereo not drawn)
Oc1ccc(CN2CCc3ccccc3C2)c2cccnc12
COc1ccc(C2C(C(C)=O)=C(O)C(=O)N2c2ccc(Br)cc2)cc1 (stereo not drawn)
CCOC(=O)c1c(N)sc(C(O)(C(F)(F)F)C(F)(F)F)c1-c1ccccc1
CC1CCCN(CCCN2C(=O)C3C(C(=O)Nc4ccc(Cl)cc4)C4C=CC3(O4)C2C(=O)NC2CCCCC2)C1 (stereo not drawn)
O=C(C[n+]1cccc(CNC(=O)c2ccc(OC(F)F)cc2)c1)Nc1ccc(SC(F)F)cc1
Cc1ncsc1CCOC(=O)c1cccc([N+](=O)[O-])c1
CC#CC[N+](C)(C)CCCCCCCCCCCC
Cc1cc(OCc2cc(C(=O)NCCN3CCCCC3CO)no2)cc(C)c1Cl (stereo not drawn)
Cc1cc(N2CCC(C)CC2)nc2cccc(O)c12
Fc1ccccc1COc1ccc(Br)cc1CNCC1CCCO1 (stereo not drawn)
Cn1cc(CNCC2CCCO2)c(-c2ccc(Oc3ccccc3)cc2)n1 (stereo not drawn)
COc1cccc(C2=NN(C(=O)c3ccco3)C(c3ccco3)C2)c1 (stereo not drawn)
O=C(COC(=O)Cn1cnc2ccccc2c1=O)Nc1ccccc1Sc1ccc(Cl)cc1
NC(=O)c1nsc(C(=O)N(Cc2ccccc2Cl)C(C(=O)NCC2CCCO2)c2ccc(O)cc2)c1N (stereo not drawn)
O=C(NC1CCCCC1)N1CCN(C(c2ccccc2)c2ccccc2)CC1
Cc1ccc(NC(=S)N(CCCN(C)C)Cc2cc3cc4c(cc3[nH]c2=O)OCO4)c(C)c1
CCCC[n+]1c2ccccc2cc2ccccc21
CC(C)(C)CC(C)(C)NCC(O)COc1ccc2c(c1)CCC2 (stereo not drawn)
CCOc1ccc(Cl)cc1/C=N/O
O=C(C[n+]1cc(-c2ccc(Cl)c(Cl)c2)n2c1CCC2)N1c2ccccc2Sc2ccccc21
CC1CCc2c(sc3ncnc(SCC(=O)Nc4ccc(C(=O)O)cc4)c23)C1 (stereo not drawn)
NS(=O)(=O)c1ccc(Nc2nc(-c3ccc(O)cc3O)cs2)cc1
CCCn1c(NC(=O)c2ccc(Cl)c(S(=O)(=O)N3CCCC3)c2)nc2ccccc21

activation, active:
Cc1ccc(-n2nc(-c3cccs3)cc2C(=O)NCC2CCCO2)c(C)c1 (stereo not drawn) 32%

target: Short transient receptor potential channel 6 (Mus musculus) (UniProt Q61143); assay: positive modulators of mouse TRPC6 channel – HEK293 cells, membrane potential dye, duplicate, selectivity assay for TRPC4 potentiator project, confirmation (AID 434952;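 active = compound raising the membrane signal above positive-control mean plus 3 SD in both repeats, and a primary screen hit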); details: HEK293 TRPC6, membrane potential dye fluorescence, at 10 µM, maximal acetylcholine added after compound; active compounds read high

outcome, inactive:
COc1ccc(CN2CCN(Cc3ccccc3F)CC2)c(OC)c1
C/C(N)=C(/C#N)C(=O)COC(=O)CC12CC3CC(CC(C3)C1)C2
CCCCC[n+]1cccc2c3ccccc3ccc21
COc1ccc(OC)c(Nc2cc(-c3ccccc3)nc(N)n2)c1
CCC1CCCCN1Cc1nc2c(c(=O)n(C)c(=O)n2C)n1Cc1ccccc1 (stereo not drawn)
CCOC(=O)C1CCN(C2CCN(C(=O)c3oc4c(C)c(C)ccc4c3C)CC2)CC1
O=[N+]([O-])c1cccc(-c2nnc(C3CC3)o2)c1
CCOc1c(Cl)cc(CNCC(O)c2ccccc2)cc1OC (stereo not drawn)
O=C(c1cccc(C(=O)N2CCN(c3ccccc3)CC2)c1)N1CCN(c2ccccc2)CC1
Cc1ccn2c(-c3csc(NCc4ccco4)n3)c(C)nc2c1
COc1ccc(Nc2nc(N)c3ccccc3n2)c(OC)c1
CCc1c(C(=O)N2CCCN(C)CC2)csc1C
COc1ccc(C)cc1N(C(=O)c1snc(C(N)=O)c1N)C(C(=O)NC1CCCC1)c1ccc(F)cc1 (stereo not drawn)
CC(C)(c1ccccc1)c1ccc(OCCCNCCO)cc1
Cc1ccc(-n2nc(-c3cccs3)cc2C(=O)NCC2CCCO2)c(C)c1 (stereo not drawn)
CC(C)CCN1CCN(Cc2ccsc2)CC1CCO (stereo not drawn)
CN(CC1CCCN(CCc2cccc(C(F)(F)F)c2)C1)C(=O)c1cc2ccccc2o1 (stereo not drawn)
Oc1ccc(CN2CCc3ccccc3C2)c2cccnc12
COc1ccc(C2C(C(C)=O)=C(O)C(=O)N2c2ccc(Br)cc2)cc1 (stereo not drawn)
CCOC(=O)c1c(N)sc(C(O)(C(F)(F)F)C(F)(F)F)c1-c1ccccc1
CC1CCCN(CCCN2C(=O)C3C(C(=O)Nc4ccc(Cl)cc4)C4C=CC3(O4)C2C(=O)NC2CCCCC2)C1 (stereo not drawn)
O=C(C[n+]1cccc(CNC(=O)c2ccc(OC(F)F)cc2)c1)Nc1ccc(SC(F)F)cc1
Cc1ncsc1CCOC(=O)c1cccc([N+](=O)[O-])c1
CC#CC[N+](C)(C)CCCCCCCCCCCC
Cc1cc(OCc2cc(C(=O)NCCN3CCCCC3CO)no2)cc(C)c1Cl (stereo not drawn)
Cc1cc(N2CCC(C)CC2)nc2cccc(O)c12
Fc1ccccc1COc1ccc(Br)cc1CNCC1CCCO1 (stereo not drawn)
Cn1cc(CNCC2CCCO2)c(-c2ccc(Oc3ccccc3)cc2)n1 (stereo not drawn)
COc1cccc(C2=NN(C(=O)c3ccco3)C(c3ccco3)C2)c1 (stereo not drawn)
O=C(COC(=O)Cn1cnc2ccccc2c1=O)Nc1ccccc1Sc1ccc(Cl)cc1
NC(=O)c1nsc(C(=O)N(Cc2ccccc2Cl)C(C(=O)NCC2CCCO2)c2ccc(O)cc2)c1N (stereo not drawn)
O=C(NC1CCCCC1)N1CCN(C(c2ccccc2)c2ccccc2)CC1
Cc1ccc(NC(=S)N(CCCN(C)C)Cc2cc3cc4c(cc3[nH]c2=O)OCO4)c(C)c1
CCCC[n+]1c2ccccc2cc2ccccc21
CC(C)(C)CC(C)(C)NCC(O)COc1ccc2c(c1)CCC2 (stereo not drawn)
CCOc1ccc(Cl)cc1/C=N/O
O=C(C[n+]1cc(-c2ccc(Cl)c(Cl)c2)n2c1CCC2)N1c2ccccc2Sc2ccccc21
CC1CCc2c(sc3ncnc(SCC(=O)Nc4ccc(C(=O)O)cc4)c23)C1 (stereo not drawn)
NS(=O)(=O)c1ccc(Nc2nc(-c3ccc(O)cc3O)cs2)cc1
CCCn1c(NC(=O)c2ccc(Cl)c(S(=O)(=O)N3CCCC3)c2)nc2ccccc21
